Biological target: yeast Hsp90 M705V
Test: ITC of TPR-domain proteins with yeast Hsp90 M705V
Assay type: binding
Details: 300 μM CHIP injected into 30 μM yeast Hsp90 M705V, 30 °C, pH 8.0
Summary of the method: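 ITC: mouse CHIP or yeast Tah1 (His tags cleaved) at 300 µM was titrated as 9–11 injections of 27 µl into 30 µM yeast Hsp90 M705V. Runs were at 30 °C for CHIP and 4 °C for Tah1, in 20 mM Tris/HCl pH 8.0, 1 mM EDTA, 5 mM NaCl. Data were corrected for separately measured heat of dilution and fitted by nonlinear least squares for stoichiometry, binding constant and enthalpy.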

Kd: 6.7 ± 0.62 µM
B1: CHIP: mouse C-terminal of Hsp70-interacting protein, TPR-domain co-chaperone involved in ubiquitylation of chaperone-bound client proteins (protein)
chain: MKGKEEKEGGARLGTGGGGSPDKSPSAQELKEQGNRLFVGRKYPEAAACYGRAITRNPLVAVYYTNRALCYLKMQQPEQALADCRRALELDGQSVKAHFFLGQCQLEMESYDEAIANLQRAYSLAKEQRLNFGDDIPSALRIAKKKRWNSIEERRIHQESELHSYLTRLIAAERERELEECQRNHEGHEDDGHIRAQQACIEAKHDKYMADMDELFSQVDEKRKKRDIPDYLCGKISFELMREPCITPSGITYDRKDIEEHLQRVGHFDPVTRSPLTQEQLIPNLAMKEVIDAFISENGWVEDY
modifications: left off: His-PreScission tag, end not stated, cleaved
